Data set [1] can be described thus: Solubility of the compound in phosphate buffered saline at pH 5. The format is physicochemical.
Data set [2] is described as follows: Lipophilicity, log D of the compound. The data set is classed as physicochemical. The note with it: octanol/water.
Data set [3] is described as follows: Clearance in Beagle dog at 2 mg/kg, po and 1 mg/kg, iv. As to conditions: in vivo. The format is ADME, organism-based, Canis lupus familiaris.
The nature of data set [4]: Ratio of drug level in brain to blood in CD rat at 1 mg/kg, iv. The format is ADME, organism-based. Set-up: dose 1 mg/kg, route intravenous. As to conditions: read-out: BBR.
A short description of data set [5]: Oral bioavailability in Beagle dog at 2 mg/kg. The format is ADME, organism-based, Canis lupus familiaris. As to conditions: in vivo.
In data set [6] the target is T1, Alpha-1A adrenergic receptor (Homo sapiens, UniProt P35348).
T1 sequence (P35348 whole entry): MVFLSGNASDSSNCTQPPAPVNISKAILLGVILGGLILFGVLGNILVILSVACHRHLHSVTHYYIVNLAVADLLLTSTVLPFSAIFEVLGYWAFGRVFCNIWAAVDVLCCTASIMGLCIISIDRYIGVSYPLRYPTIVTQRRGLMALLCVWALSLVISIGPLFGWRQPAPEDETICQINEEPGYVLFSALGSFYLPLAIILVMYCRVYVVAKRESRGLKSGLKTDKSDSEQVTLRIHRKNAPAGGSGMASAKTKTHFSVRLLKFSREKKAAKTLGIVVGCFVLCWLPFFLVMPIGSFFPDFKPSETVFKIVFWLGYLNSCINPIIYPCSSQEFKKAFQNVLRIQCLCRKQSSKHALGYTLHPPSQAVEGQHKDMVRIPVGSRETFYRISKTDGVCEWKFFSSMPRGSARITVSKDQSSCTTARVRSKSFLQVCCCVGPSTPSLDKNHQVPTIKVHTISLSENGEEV
The data set can be described thus: Binding affinity to human adrenergic alpha1A receptor expressed in rat intact fibroblasts.

Data set [7] in a line: Bioavailability in intranasally dosed human. The data set is classed as ADME, organism-based. As to conditions: in vivo, inhaled or intranasal.
A short description of data set [8]: Clearance in CD rat at 3 mg/kg, po and 1 mg/kg, iv. The format is ADME, organism-based. As to conditions: in vivo. The method, boiled down:
(§1)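 Male CD rats dosed 3.0 mg/kg po and 1.0 mg/kg iv, groups of 3 or 7 animals. Clearance, Vss, t1/2 and F are reported with ranges, and clearance is also expressed as % of liver blood flow.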

A short description of data set [9]: Volume of distribution at steady state in Beagle dog at 2 mg/kg, po and 1 mg/kg, iv. The data set is classed as ADME, organism-based, Canis lupus familiaris. As to conditions: in vivo, read-out: Vdss.
Data set [10] is described as follows: Half life in Beagle dog at 2 mg/kg, po and 1 mg/kg, iv. The format is ADME, organism-based, Canis lupus familiaris. The note with it: in vivo.
For data set [11], the system named is Rattus norvegicus. The data set can be described thus: Liver blood flow in CD rat at 3 mg/kg, po and 1 mg/kg, iv. The format is ADME, organism-based. The note with it: in vivo. Put shortly: as §1
Data set [12] is described as follows: Volume of distribution at steady state in CD rat at 3 mg/kg, po and 1 mg/kg, iv. The data set is classed as ADME, organism-based. The note with it: in vivo, read-out: Vdss. Put shortly:
as §1

Data set [13] addresses T2, Alpha-1B adrenergic receptor (Homo sapiens, UniProt P35368).
T2 sequence (P35368 whole entry): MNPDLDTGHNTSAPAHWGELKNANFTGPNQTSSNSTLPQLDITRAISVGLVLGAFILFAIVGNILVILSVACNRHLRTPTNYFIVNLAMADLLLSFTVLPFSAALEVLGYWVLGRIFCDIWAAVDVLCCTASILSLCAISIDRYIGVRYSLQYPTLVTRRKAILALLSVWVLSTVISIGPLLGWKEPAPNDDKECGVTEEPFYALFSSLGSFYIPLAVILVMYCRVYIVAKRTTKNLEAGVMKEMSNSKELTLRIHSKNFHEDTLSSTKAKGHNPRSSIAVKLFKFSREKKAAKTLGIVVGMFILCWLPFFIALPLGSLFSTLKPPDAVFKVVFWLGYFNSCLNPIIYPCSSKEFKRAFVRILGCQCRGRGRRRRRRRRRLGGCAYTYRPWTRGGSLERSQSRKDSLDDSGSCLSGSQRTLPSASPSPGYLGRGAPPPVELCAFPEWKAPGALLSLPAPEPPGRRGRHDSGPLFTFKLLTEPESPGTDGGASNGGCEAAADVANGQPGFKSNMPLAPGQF
The data set is described as follows: Binding affinity to human adrenergic Alpha-1B receptor expressed in rat intact fibroblasts. The method, boiled down: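 Plate-based calcium imaging in intact Rat1 fibroblasts expressing the human α1B adrenoceptor.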

The target of data set [14] is Histamine H3 receptor (Homo sapiens, UniProt Q9Y5N1). The data set can be described thus: Antagonist activity at human recombinant histamine H3 receptor expressed in CHO cells assessed as inhibition of histamine-induced GTP-gammaS binding. The data set is classed as functional, cell-based. The method, boiled down: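 Membranes from CHO cells transfected with cloned human H3 receptor; reduction of histamine-stimulated GTPγS binding, detected by scintillation proximity.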
Sequence of Histamine H3 receptor (Q9Y5N1 whole entry): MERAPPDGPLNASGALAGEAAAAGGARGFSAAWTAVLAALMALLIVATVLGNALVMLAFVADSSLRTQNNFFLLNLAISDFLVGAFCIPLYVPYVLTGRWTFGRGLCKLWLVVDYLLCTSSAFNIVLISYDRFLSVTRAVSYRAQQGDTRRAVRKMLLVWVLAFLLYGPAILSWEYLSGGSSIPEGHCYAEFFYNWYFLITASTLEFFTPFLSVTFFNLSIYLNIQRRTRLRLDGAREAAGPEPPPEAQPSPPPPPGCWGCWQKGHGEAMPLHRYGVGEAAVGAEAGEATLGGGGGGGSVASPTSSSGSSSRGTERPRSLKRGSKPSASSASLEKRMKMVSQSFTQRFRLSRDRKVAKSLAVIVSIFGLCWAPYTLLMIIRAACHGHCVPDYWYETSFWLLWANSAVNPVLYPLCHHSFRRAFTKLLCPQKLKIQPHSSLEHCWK
On the technique in general: Binding of GTPγS marks nucleotide exchange on a G protein.

Data set [15] deals with Cavia porcellus. The data set can be described thus: Antiallergic rhinitis activity in conscious guinea pig assessed as duration of inhibition of histamine-induced nasal congestion at 1 mg/ml administered intranasally. The format is functional.
The nature of data set [16]: Oral bioavailability in CD rat at 3 mg/kg. The format is ADME, organism-based. The note with it: in vivo. Put shortly:
as §1

Data set [17] in a line: Half life in CD rat at 3 mg/kg, po and 1 mg/kg, iv. The note with it: in vivo. The format is ADME, organism-based. The method, boiled down:
as §1

The target of data set [18] is Cytochrome P450 2D6 (Homo sapiens, UniProt P10635). The data set is described as follows: Inhibition of CYP2D6. The format is ADME.
Sequence of Cytochrome P450 2D6 (P10635 whole entry): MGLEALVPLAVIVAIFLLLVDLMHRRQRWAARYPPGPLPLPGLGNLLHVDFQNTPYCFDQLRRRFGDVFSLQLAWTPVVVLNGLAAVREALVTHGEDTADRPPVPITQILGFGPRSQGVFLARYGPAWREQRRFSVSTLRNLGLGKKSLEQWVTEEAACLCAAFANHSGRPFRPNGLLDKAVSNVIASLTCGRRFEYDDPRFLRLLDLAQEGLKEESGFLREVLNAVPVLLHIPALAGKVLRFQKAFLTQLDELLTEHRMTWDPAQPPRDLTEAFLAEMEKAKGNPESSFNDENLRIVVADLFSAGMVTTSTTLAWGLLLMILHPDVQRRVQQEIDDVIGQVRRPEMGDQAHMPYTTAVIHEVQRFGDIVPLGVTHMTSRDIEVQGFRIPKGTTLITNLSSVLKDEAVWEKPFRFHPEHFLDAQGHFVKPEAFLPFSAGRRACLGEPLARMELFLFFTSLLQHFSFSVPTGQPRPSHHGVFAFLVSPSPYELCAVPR
For data set [19], the target named is T3, Histamine H1 receptor (Homo sapiens, UniProt P35367). The data set can be described thus: Antagonist activity at human recombinant histamine H1 receptor expressed in intact CHO cells assessed as inhibition of histamine-induced cellular calcium mobilization at 100 nM incubated for 30 mins measured after washout followed by repeat histamine challenge at intervals of 90 and 270 mins by FLIPR assay. The format is functional, cell-based. (A change in cytosolic calcium serves as a functional read-out for many receptors and channels.)
T3 sequence (P35367 whole entry): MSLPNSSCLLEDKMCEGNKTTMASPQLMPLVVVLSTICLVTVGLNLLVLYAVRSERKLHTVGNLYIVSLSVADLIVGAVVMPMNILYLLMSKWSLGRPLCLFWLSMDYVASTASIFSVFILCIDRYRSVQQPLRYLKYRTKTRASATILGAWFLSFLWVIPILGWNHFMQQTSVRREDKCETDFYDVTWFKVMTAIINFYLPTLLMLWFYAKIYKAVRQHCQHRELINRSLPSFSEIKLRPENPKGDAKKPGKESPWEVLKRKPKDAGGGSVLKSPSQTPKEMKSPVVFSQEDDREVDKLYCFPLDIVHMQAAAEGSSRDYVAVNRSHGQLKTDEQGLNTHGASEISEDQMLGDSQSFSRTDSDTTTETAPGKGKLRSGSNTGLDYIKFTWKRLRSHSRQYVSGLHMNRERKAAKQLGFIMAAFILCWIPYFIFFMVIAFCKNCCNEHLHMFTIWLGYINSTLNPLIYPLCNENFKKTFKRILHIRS

Data set [20] deals with T3, Histamine H1 receptor. The data set can be described thus: Antagonist activity at human recombinant histamine H1 receptor expressed in intact CHO cells assessed as inhibition of histamine-induced cellular calcium mobilization at 100 nM after 30 mins by FLIPR assay. The data set is classed as functional, cell-based. As to conditions: read-out: pA2 (converted). The method, boiled down: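 Intact CHO cells expressing recombinant human H1; Fluo-4AM calcium dye read on FLIPR. Histamine concentration-response curves run without or with antagonist at a single 100 nM, 30 min incubation. EC50 from four-parameter logistic fit; pA2 = log(DR-1) - log[B], DR being EC50 with antagonist over control EC50.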

The target of data set [21] is T3, Histamine H1 receptor. The data set can be described thus: Antagonist activity at human recombinant histamine H1 receptor expressed in intact CHO cells assessed as inhibition of histamine-induced cellular calcium mobilization by FLIPR assay. The format is functional, cell-based. The method, boiled down:
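Human recombinant H1 receptor in intact CHO cells; inhibition of agonist-induced calcium mobilization read with Fluo-4AM in FLIPR. EC50 came from a four-parameter logistic fit, and pA2 = log(DR−1) − log[B], where DR is the EC50 ratio versus control.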

pIC50, pKi: −log10 of the molar value. Calls of active or inactive are those of the source. A value given as a limit tells only on which side of the number the result lay.

What is called solubility is the dissolved amount per volume that the medium holds. Read a high solubility as a readily soluble substance. As a reminder, the logD is lipophilicity at a set pH, counting ionised and neutral species. The molecule `O.O=S(=O)(O)c1cccc2c(S(=O)(=O)O)cccc12.O=c1c2ccccc2c(Cc2ccc(Cl)cc2)nn1C[C@H]1CCCN1CCCCc1ccc(OCCCN2CCCCCC2)cc1` showed a solubility in [1] of 20 µg/mL. Moreover, the logD in data set [2] was determined as 3.

`Cl.Cl.Cl.O=c1c2ccccc2c(Cc2ccc(Cl)cc2)nn1C[C@H]1CCCN1CCCCc1ccc(OCCCN2CCCCCC2)cc1` gave a solubility in data set [1] above 11 µg/mL. Moreover, the logD in data set [2] (read-out: logD) is 2.86.

A word on the bioavailability: it is dose-corrected exposure relative to a reference, in per cent. Broadly, the pKi is −log10 of the Ki, conventionally taken in molar units. For orientation: half-life means the time needed for the level to fall by half in the phase considered. High values mean slow decline, low ones rapid decline. In general, pIC50 refers to the IC50 on a negative log10 scale, so that one unit is a factor of ten. A low value points to a high IC50. Turning to `CN1CCCC(n2nc(Cc3ccc(Cl)cc3)c3ccccc3c2=O)CC1` (racemic) [AZELASTINE], the clearance in [3] came to 22 mL/min/kg; in [8], 35 mL/min/kg. For the same molecule, the Kp in data set [4] amounted to 7.5. Also, the bioavailability turned out to be 46% in [5], 40% in data set [7] and 7% in data set [16]. The results for the pKi in [6], in [13] and in [14] were 7.30, 7.30 and 6.80, respectively. Further, the Vd amounted to 4.9 L/kg in [9] and 1.8 L/kg in [12]. Besides, the half-life in data set [10] was 3.2 h; in [17], 1 h. Also, the LBF in data set [11] is on record as 41%. Moreover, in data set [15], the Time is below 24 h. The molecule further gave a pIC50 in data set [18] of 6.00.

`O=c1c2ccccc2c(Cc2ccc(O)cc2)nn1C[C@H]1CCCN1CCCCc1ccc(OCCCN2CCCCCC2)cc1`: in data set [19], the inhibition result was “Active”. For the same molecule, the pKi was 7.00 in data set [6], 7.90 in data set [21], 6.90 in data set [13] and 9.40 in data set [14]. In [20], the Kb is 3.98 nM.

For `O=c1c2ccccc2c(Cc2ccc(Cl)cc2)nn1C[C@H]1CCCN1CCCCCc1ccc(OCCCN2CCCCCC2)cc1`, the inhibition result in data set [19] is “Active”. Also, the pKi is 7.60 in data set [6], 7.90 in data set [21], 7.30 in data set [13] and 9.40 in data set [14]. In addition, the Kb in data set [20] was 1.26 nM.

The values above are taken from ChEMBL document CHEMBL1764974, “The discovery of phthalazinone-based human H1 and H3 single-ligand antagonists suitable for intranasal administration for the treatment of allergic rhinitis” (J Med Chem, 2011).
